Measurements reported in ChEMBL document CHEMBL5257027 (Eur J Med Chem, 2016).

Key:
[1] = Antiproliferative activity against human Panel NCI-58 (58 Carcinoma cell lines) assessed as reduction in mean cell growth at 10 uM; type: functional; parameters: scale not given: the % may be the effect or the level left
Summary of the method: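 NCI 58-cell-line screen covering leukemia, NSCLC, colon, CNS, melanoma, ovarian, renal, prostate and breast lines. Compounds given once at […] (micromolar per the line). Percent inhibition taken as 100 minus growth percent. Panel line reports the mean over all 58 lines.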

[2] = species on record: Homo sapiens; test: Inhibition of ABL […] mutant (unknown origin) at 10 uM using […] as substrate incubated for 40 mins in presence of [gamma33P]ATP by scintillation counting based hotspot kinase assay relative to control
[3] = biological target: Tyrosine-protein kinase ABL1 (Homo sapiens) (UniProt P00519); test: Inhibition of ABL (unknown origin) at 10 uM using […] as substrate incubated for 40 mins in presence of [gamma33P]ATP by scintillation counting based hotspot kinase assay relative to control
[4] = biological target: RAF proto-oncogene serine/threonine-protein kinase (Homo sapiens, UniProt P04049); test: Inhibition of RAF1 (unknown origin) at 10 uM using […] as substrate incubated for 40 mins in presence of [gamma33P]ATP by scintillation counting based hotspot kinase assay relative to control
[5] = biological target: Mitogen-activated protein kinase 14 (Homo sapiens) (UniProt Q16539); test: Inhibition of MAPK14 (p38 alpha) (unknown origin) at 10 uM using […] as substrate incubated for 40 mins in presence of [gamma33P]ATP by scintillation counting based hotspot kinase assay relative to control
[6] = biological target: Epidermal growth factor receptor (Homo sapiens) (UniProt P00533); test: Inhibition of EGFR (unknown origin) at 10 uM using […] as substrate incubated for 40 mins in presence of [gamma33P]ATP by scintillation counting based hotspot kinase assay relative to control
[7] = tested on: Serine/threonine-protein kinase B-raf (Homo sapiens), P15056 [V600E]; test: Inhibition of B-RAF V600E mutant (unknown origin) at 10 uM using […] as substrate incubated for 40 mins in presence of [gamma33P]ATP by scintillation counting based hotspot kinase assay relative to control
[8] = biological target: Serine/threonine-protein kinase B-raf (Homo sapiens) (UniProt P15056); test: Inhibition of B-RAF (unknown origin) at 10 uM using […] as substrate incubated for 40 mins in presence of [gamma33P]ATP by scintillation counting based hotspot kinase assay relative to control
[9] = tested on: NCI/ADR-RES; test: Cytotoxicity against human NCI/ADR-RES cells; type: functional
Summary of the method: (§1)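 Run in the US NCI 58-cell-line screen covering nine cancer types (leukemia, NSCLC, colon, CNS, melanoma, ovarian, renal, prostate, breast). Five-dose mode gave GI50, TGI and LC50 values for each cell line. In the single-dose pre-screen, % inhibition was taken as 100 minus growth percentage.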

[10] = tested on: SK-MEL-5; test: Cytotoxicity against human SK-MEL-5 cells; type: functional; summary of the method: as §1
[11] = tested on: SNB-75; test: Cytotoxicity against human SNB-75 cells; type: functional; details: read-out: LC50 (the source's name); summary of the method: as §1
[12] = tested on: MDA-MB-468; test: Antiproliferative activity against human MDA-MB-468 cells assessed as total growth inhibition; type: functional
Summary of the method: (§2)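 NCI five-dose testing across the 58-line panel gives GI50, TGI and LC50 for each line. Subpanel lines report mean GI50 for each of the nine cancer types.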

[13] = tested on: PC-3; test: Antiproliferative activity against human PC-3 cells assessed as total growth inhibition; type: functional; summary of the method: as §2
[14] = tested on: PC-3; test: Cytotoxicity against human PC-3 cells; type: functional; summary of the method: as §1
[15] = tested on: RXF 393; test: Antiproliferative activity against human RXF 393 cells assessed as total growth inhibition; type: functional; summary of the method: as §2
[16] = tested on: NCI/ADR-RES; test: Antiproliferative activity against human NCI/ADR-RES cells assessed as total growth inhibition; type: functional; summary of the method: as §2
[17] = tested on: HOP-92; test: Cytotoxicity against human HOP-92 cells; type: functional; summary of the method: as §1
[18] = tested on: K562; test: Cytotoxicity against human k562 cells; type: functional; details: read-out: LC50 (the source's name); summary of the method: as §1
[19] = tested on: SK-MEL-5; test: Antiproliferative activity against human SK-MEL-5 cells assessed as total growth inhibition; type: functional; summary of the method: as §2
[20] = tested on: SNB-75; test: Antiproliferative activity against human SNB-75 cells assessed as total growth inhibition; type: functional; summary of the method: as §2
[21] = tested on: RXF 393; test: Cytotoxicity against human RXF 393 cells; type: functional; summary of the method: as §1
[22] = tested on: HCT-15; test: Cytotoxicity against human HCT-15 cells; type: functional; details: read-out: LC50 (the source's name); summary of the method: as §1
[23] = tested on: HCT-15; test: Antiproliferative activity against human HCT-15 cells assessed as total growth inhibition; type: functional; summary of the method: as §2
[24] = tested on: COLO 205; test: Cytotoxicity against human COLO 205 cells; type: functional; summary of the method: as §1
[25] = tested on: COLO 205; test: Antiproliferative activity against human COLO 205 cells assessed as total growth inhibition; type: functional; summary of the method: as §2
[26] = tested on: HOP-92; test: Antiproliferative activity against human HOP-92 cells assessed as total growth inhibition; type: functional; summary of the method: as §2
[27] = tested on: MDA-MB-468; test: Antiproliferative activity against human MDA-MB-468 cells assessed as reduction in cell growth; type: functional; summary of the method: as §2
[28] = tested on: PC-3; test: Antiproliferative activity against human PC-3 cells assessed as reduction in cell growth; type: functional; summary of the method: as §2
[29] = tested on: RXF 393; test: Antiproliferative activity against human RXF 393 cells assessed as reduction in cell growth; type: functional; summary of the method: as §2
[30] = tested on: NCI/ADR-RES; test: Antiproliferative activity against human NCI/ADR-RES cells assessed as reduction in cell growth; type: functional; summary of the method: as §2
[31] = tested on: SK-MEL-5; test: Antiproliferative activity against human SK-MEL-5 cells assessed as reduction in cell growth; type: functional; summary of the method: as §2
[32] = tested on: SNB-75; test: Antiproliferative activity against human SNB-75 cells assessed as reduction in cell growth; type: functional; summary of the method: as §2
[33] = tested on: HCT-15; test: Antiproliferative activity against human HCT-15 cells assessed as reduction in cell growth; type: functional; summary of the method: as §2
[34] = tested on: COLO 205; test: Antiproliferative activity against human COLO 205 cells assessed as reduction in cell growth; type: functional; summary of the method: as §2
[35] = tested on: HOP-92; test: Antiproliferative activity against human HOP-92 cells assessed as reduction in cell growth; type: functional; summary of the method: as §2
[36] = tested on: K562; test: Antiproliferative activity against human K562 cells assessed as reduction in cell growth; type: functional; summary of the method: as §2
[37] = tested on: Panel breast (Carcinoma cell lines); test: Antiproliferative activity against human Panel breast (6 Carcinoma cell lines) assessed as reduction in mean cell growth; type: functional; summary of the method: as §2
[38] = tested on: Panel prostate (Carcinoma cell lines); test: Antiproliferative activity against human Panel prostate (2 Carcinoma cell lines) assessed as reduction in mean cell growth; type: functional; summary of the method: as §2
[39] = tested on: Panel renal (Carcinoma cell lines); test: Antiproliferative activity against human Panel renal (8 Carcinoma cell lines) assessed as reduction in mean cell growth; type: functional; summary of the method: as §2
[40] = tested on: Panel ovarian (Carcinoma cell lines); test: Antiproliferative activity against human Panel ovarian (7 Carcinoma cell lines) assessed as reduction in mean cell growth; type: functional; summary of the method: as §2
[41] = tested on: Panel CNS (Carcinoma cell lines); test: Antiproliferative activity against human Panel CNS (6 Carcinoma cell lines) assessed as reduction in mean cell growth; type: functional; summary of the method: as §2
[42] = tested on: Panel melanoma (Carcinoma cell lines); test: Antiproliferative activity against human Panel melanoma (9 Carcinoma cell lines) assessed as reduction in mean cell growth; type: functional; summary of the method: as §2
[43] = tested on: Panel colon (Carcinoma cell lines); test: Antiproliferative activity against human Panel colon (7 Carcinoma cell lines) assessed as reduction in mean cell growth; type: functional; summary of the method: as §2
[44] = Antiproliferative activity against human Panel non-small cell lung cancer (8 Carcinoma cell lines) assessed as reduction in mean cell growth; type: functional; details: Non-small cell lung cancer cell line; summary of the method: as §2
[45] = tested on: Panel leukemia (Carcinoma cell lines); test: Antiproliferative activity against human Panel leukemia (5 Carcinoma cell lines) assessed as reduction in mean cell growth; type: functional; summary of the method: as §2

Sequence of Tyrosine-protein kinase ABL1 (Homo sapiens) (P00519 whole entry): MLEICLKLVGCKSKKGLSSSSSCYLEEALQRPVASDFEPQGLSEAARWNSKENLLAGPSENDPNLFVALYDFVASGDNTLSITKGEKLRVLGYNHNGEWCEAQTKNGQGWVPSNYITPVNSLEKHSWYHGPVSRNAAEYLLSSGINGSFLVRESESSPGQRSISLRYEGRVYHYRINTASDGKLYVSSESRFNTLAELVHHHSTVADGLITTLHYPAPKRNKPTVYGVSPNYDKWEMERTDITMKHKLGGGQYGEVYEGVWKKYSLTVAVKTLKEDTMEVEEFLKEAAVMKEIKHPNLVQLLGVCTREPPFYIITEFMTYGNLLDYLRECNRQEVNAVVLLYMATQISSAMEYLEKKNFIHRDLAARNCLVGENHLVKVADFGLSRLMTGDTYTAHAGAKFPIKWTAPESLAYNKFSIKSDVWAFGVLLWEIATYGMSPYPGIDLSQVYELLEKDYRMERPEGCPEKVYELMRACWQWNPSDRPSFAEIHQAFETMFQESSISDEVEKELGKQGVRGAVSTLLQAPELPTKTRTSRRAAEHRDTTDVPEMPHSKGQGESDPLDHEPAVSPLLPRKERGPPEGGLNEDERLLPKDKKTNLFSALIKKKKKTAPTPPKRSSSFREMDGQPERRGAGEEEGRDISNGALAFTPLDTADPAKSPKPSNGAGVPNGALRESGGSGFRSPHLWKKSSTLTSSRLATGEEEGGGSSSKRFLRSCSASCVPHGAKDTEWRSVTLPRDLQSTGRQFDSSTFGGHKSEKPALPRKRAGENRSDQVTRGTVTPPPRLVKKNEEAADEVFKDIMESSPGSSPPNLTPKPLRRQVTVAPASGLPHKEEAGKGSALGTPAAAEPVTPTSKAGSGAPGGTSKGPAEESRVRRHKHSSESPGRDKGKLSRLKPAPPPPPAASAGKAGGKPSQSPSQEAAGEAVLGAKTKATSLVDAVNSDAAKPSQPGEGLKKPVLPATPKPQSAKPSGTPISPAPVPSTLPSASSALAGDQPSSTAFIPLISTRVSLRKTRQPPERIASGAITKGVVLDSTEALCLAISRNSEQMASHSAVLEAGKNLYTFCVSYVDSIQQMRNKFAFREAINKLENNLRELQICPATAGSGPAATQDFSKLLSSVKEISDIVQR
Sequence of Mitogen-activated protein kinase 14 (Homo sapiens) (Q16539 whole entry): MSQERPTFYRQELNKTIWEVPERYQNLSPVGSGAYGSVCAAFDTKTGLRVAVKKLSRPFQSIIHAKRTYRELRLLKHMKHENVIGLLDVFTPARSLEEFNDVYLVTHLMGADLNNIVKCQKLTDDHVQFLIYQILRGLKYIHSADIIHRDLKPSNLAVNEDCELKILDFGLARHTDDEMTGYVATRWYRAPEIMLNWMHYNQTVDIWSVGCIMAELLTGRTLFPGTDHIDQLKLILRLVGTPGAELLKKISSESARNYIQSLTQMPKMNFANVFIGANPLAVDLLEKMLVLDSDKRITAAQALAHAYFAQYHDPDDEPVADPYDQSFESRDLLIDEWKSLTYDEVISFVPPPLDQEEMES
Sequence of Serine/threonine-protein kinase B-raf (Homo sapiens) (P15056 whole entry): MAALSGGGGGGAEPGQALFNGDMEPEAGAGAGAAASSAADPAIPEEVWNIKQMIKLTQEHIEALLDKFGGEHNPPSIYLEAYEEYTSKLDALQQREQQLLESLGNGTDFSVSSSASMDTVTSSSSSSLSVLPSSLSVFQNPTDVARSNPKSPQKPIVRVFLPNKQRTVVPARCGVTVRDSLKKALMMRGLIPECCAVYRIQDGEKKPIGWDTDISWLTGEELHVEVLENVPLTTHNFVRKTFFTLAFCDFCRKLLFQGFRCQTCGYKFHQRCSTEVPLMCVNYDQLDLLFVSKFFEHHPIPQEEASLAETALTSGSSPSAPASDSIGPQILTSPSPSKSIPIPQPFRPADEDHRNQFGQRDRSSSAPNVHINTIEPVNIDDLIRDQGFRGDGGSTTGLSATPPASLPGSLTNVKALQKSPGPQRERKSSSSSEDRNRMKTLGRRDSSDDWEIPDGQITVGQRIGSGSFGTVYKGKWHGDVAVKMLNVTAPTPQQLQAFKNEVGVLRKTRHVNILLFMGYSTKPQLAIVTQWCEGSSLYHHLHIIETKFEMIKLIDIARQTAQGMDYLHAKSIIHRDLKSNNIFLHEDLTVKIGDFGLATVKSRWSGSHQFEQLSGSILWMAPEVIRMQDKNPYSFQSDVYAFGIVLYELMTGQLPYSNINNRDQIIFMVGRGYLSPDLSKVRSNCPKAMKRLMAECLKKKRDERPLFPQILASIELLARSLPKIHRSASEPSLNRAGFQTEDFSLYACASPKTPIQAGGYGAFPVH
Sequence of Serine/threonine-protein kinase B-raf (Homo sapiens), P15056 [V600E] (P15056 whole entry V600E): as the sequence (P15056 whole entry) above, with V600E counted along it
Sequence of Epidermal growth factor receptor (Homo sapiens) (P00533 whole entry): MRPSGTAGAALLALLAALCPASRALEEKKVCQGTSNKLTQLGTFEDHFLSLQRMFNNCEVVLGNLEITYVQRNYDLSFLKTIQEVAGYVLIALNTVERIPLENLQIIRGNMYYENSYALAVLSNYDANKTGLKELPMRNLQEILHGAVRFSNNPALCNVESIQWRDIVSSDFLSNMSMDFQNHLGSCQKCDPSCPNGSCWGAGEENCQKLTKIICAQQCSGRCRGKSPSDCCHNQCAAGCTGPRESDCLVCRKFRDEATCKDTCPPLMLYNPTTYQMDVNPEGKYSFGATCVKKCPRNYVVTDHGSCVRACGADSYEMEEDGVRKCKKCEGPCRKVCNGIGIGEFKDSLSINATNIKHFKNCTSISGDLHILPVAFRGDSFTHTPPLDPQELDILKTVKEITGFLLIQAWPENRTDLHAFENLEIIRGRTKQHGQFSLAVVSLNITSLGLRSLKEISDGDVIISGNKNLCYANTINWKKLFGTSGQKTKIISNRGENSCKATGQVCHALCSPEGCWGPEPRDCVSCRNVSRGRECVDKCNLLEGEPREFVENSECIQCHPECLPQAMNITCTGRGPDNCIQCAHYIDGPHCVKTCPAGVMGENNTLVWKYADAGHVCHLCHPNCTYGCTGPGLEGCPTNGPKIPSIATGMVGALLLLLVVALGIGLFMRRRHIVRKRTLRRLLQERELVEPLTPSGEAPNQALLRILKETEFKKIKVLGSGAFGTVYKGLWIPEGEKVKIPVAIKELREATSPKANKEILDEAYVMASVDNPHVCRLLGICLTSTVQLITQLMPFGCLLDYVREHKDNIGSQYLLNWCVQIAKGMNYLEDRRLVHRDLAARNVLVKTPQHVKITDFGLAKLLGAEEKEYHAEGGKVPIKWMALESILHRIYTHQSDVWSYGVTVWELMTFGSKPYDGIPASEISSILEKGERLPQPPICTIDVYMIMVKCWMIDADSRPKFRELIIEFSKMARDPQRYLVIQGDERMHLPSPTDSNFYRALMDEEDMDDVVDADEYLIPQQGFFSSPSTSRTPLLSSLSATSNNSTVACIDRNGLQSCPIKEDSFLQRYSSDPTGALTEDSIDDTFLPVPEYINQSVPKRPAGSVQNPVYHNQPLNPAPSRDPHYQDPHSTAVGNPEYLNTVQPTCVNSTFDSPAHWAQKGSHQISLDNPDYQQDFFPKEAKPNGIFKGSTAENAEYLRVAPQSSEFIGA
Sequence of RAF proto-oncogene serine/threonine-protein kinase (P04049 whole entry): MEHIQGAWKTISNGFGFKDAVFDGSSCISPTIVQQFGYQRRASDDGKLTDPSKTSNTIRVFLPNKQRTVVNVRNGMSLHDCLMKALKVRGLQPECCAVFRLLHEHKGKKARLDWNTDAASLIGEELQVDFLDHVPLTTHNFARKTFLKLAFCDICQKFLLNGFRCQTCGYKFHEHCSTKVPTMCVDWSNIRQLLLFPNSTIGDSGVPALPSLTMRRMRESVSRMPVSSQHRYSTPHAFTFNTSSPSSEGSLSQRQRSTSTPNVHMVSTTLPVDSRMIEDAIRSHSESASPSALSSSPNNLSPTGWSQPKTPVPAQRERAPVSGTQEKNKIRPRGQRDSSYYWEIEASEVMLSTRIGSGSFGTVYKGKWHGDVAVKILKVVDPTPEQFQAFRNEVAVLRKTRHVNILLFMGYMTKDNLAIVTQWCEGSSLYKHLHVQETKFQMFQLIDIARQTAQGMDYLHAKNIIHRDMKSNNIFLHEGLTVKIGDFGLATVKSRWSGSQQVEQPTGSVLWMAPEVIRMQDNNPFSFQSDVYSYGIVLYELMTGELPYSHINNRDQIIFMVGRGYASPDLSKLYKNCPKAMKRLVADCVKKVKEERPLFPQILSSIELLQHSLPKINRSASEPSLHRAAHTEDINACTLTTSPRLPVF

O=C(NCCCNc1cc(-c2cn(-c3ccccc3)nc2-c2cccc(O)c2)ccn1)c1ccccc1
Activity [1]: >80% | inhibition [2]: 9.61% | inhibition [3]: 16% | inhibition [4]: 39.6% | inhibition [5]: 74.5% | inhibition [6]: 3.72% | inhibition [7]: 34.4% | inhibition [8]: 10.8% | LC50 [9]: 100 µM | LC50 [10]: 6.54 µM | CC50 [11]: 100 µM | TGI [12]: 3.36 µM | TGI [13]: 15.2 µM | LC50 [14]: 100 µM | TGI [15]: 6.2 µM | TGI [16]: 9.79 µM | LC50 [17]: 100 µM | CC50 [18]: 100 µM | TGI [19]: 3.12 µM | TGI [20]: 46.9 µM | LC50 [21]: 100 µM | CC50 [22]: 100 µM | TGI [23]: 5.12 µM | LC50 (lethal concentration 50%) [24]: 7.88 µM | TGI [25]: 3.67 µM | TGI [26]: 24.5 µM | GI50 [27]: 1380 nM | GI50 [28]: 2100 nM | GI50 [29]: 1970 nM | GI50 [30]: 2670 nM | GI50 [31]: 1490 nM | GI50 [32]: 1680 nM | GI50 [33]: 1510 nM | GI50 [34]: 1710 nM | GI50 [35]: 1700 nM | GI50 [36]: 750 nM | GI50 [37]: 2130 nM | GI50 [38]: 3.69 µM | GI50 [39]: 3.63 µM | GI50 [40]: 4.17 µM | GI50 [41]: 3.6 µM | GI50 [42]: 2300 nM | GI50 [43]: 2300 nM | GI50 [44]: 3.4 µM | GI50 [45]: 1620 nM
